Furin inh = blocks human furin protease activity. P09958. purified furin, fluorogenic substrate cleavage. inhibition, % at 20 µM or 30 µM. 220,000 tested, 0.061% active. AID 463115; in the data active = inhibition above about 25%
NPY-Y1 antag = NPY-Y1 (human) receptor antagonism; HEK293-CNG Y1 cells, membrane potential fluorescence; NPY at EC95, then isoproterenol; inhibition, % at 3.6 µM; 200,000 tested, 1% active;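 active = inhibition above the campaign mean inhibition of all tested compounds plus 3 SD, cut at about 20% in these data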;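 also: 0% = DMSO wells given NPY plus isoproterenol and 100% = isoproterenol alone without NPY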
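Material: HEK293 cells co-expressing NPY Y1 receptor and cyclic-nucleotide gated channel. Timing: compound incubation 1 h at room temperature, readout 45 min post-stimulation. Signal: fluorescence, membrane potential probe.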
NPY1 pot ag = potentiators or agonists of human neuropeptide Y receptor Y1. P25929. 220,000 tested, 0.37% active. AID 1304. activation, % at 3.6 µM. NPY-Y1 expressing cells, potentiator/agonist activation; in the data active = activation above about 33%, passing the limit was not always enough;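 also: cells stimulated with NPY at EC10 then isoproterenol at EC100; 0% = low agonist plus stimulus and 100% = saturating agonist plus stimulus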
NPY-Y2 antag = antagonists of human neuropeptide Y receptor Y2. P49146. 140,000 tested, 0.99% active. inhibition, % at 2.7 µM. NPY-Y2 expressing cells, antagonist mode; in the data active = inhibition above about 17%;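 also: 0% = vehicle with agonist challenge and 100% = reference antagonist with challenge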
Cl transport mod = modulates chloride dependent transport by human KCC2; KCC2 cells, thallium flux FluoZin-2 fluorescence; B-score of Tl+ flux slope (higher = more flux/activation; lower = inhibition) at 10 µM; 190,000 tested, 2.2% active; Q9H2X9;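 active = thallium flux slope and its plate-corrected score both differing from the plate sample mean at a set confidence after two filtering rounds, in either direction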;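 also: slope of fluorescence scaled to starting intensity during 10 to 20 s after thallium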
Target sequence (Q9H2X9 whole entry, looked up): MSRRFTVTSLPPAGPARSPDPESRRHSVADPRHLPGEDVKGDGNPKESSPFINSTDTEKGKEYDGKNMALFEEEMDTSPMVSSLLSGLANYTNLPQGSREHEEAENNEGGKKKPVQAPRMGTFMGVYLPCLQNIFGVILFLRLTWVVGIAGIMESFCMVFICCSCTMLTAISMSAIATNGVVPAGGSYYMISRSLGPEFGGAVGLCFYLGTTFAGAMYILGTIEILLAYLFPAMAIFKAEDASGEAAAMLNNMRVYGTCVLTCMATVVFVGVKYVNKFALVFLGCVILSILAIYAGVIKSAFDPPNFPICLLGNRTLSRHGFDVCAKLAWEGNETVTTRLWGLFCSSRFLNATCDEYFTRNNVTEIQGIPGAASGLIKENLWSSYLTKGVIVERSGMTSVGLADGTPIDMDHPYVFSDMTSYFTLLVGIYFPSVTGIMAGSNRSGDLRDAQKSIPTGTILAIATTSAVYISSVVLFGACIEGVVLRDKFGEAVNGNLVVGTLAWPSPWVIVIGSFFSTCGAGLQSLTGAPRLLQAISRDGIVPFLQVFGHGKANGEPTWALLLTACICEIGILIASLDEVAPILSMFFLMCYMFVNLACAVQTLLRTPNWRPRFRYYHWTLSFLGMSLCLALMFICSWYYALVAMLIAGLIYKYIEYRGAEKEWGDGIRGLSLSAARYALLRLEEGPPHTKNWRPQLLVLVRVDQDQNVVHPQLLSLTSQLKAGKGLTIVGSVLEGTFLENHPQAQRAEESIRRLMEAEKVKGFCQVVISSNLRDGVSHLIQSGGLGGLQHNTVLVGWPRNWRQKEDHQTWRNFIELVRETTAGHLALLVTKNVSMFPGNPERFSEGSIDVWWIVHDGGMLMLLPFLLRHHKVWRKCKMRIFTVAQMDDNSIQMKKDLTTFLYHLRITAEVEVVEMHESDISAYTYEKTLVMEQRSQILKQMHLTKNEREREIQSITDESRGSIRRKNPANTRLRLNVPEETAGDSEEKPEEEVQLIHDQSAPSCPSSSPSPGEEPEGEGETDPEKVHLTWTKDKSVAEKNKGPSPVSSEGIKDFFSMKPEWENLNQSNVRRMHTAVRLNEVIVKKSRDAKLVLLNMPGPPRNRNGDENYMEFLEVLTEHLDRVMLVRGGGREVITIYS
NPY-Y2 PAM-ag = human NPY-Y2 potentiation or agonism, primary screen. cells expressing NPY-Y2, potentiator/agonist read-out. 220,000 tested, 0.45% active. P49146. activation, % at 3.6 µM; in the data active = activation above about 27%;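 also: cells stimulated with NPY near EC25 plus isoproterenol at EC100; 0% = vehicle plus submaximal agonist and 100% = vehicle plus saturating agonist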
KCC2 sec1 = KCC2 (human) modulation, secondary assay; shares compounds with Cl transport mod; HEK293-KCC2, thallium flux, FluoZin2 fluorescence; active compounds read high; normalised thallium flux (F/F0 slope) at 10 µM; 3,700 tested, 15% active;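 active = thallium flux slope above the same plate's solvent-only control mean plus 3 SD; inconclusive = the two replicate wells disagree; inactive = no significant difference from solvent-only control wells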
KCC2 bumet counter = thallium flux persisting under bumetanide in KCC2 cells, counter-screen secondary assay; shares compounds with Cl transport mod; HEK293-KCC2 + bumetanide/ouabain, thallium flux FluoZin2; active compounds read high; normalized thallium flux at 10 µM; 3,700 tested, 49% active;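 active = thallium entry rate above the same plate's blocked-transporter control wells by more than 3 SD; inconclusive = the two repeat wells disagree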;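 also: raw slope of fluorescence over initial fluorescence between 10 and 20 s after thallium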
KCC2 secondary2 = KCC2 (human) modulation, second secondary assay. shares compounds with Cl transport mod. HEK293-KCC2, thallium flux FluoZin2 fluorescence; actives lie on both sides; F/F0 rise rate, 10–20 s post-thallium. normalized thallium flux at 10 µM. 3,700 tested, 23% active. AID 1715;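 active = thallium flux slope more than 3 SD above or below the plate's solvent-only control mean, mostly below; inconclusive = the two repeat wells disagreed; inactive = no significant shift from solvent-only controls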;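 also: raw slope with 0.1% DMSO as baseline and bumetanide as block control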
HEK counter1 = counter-screen for KCC2 modulators: effect in parental HEK293 cells; shares compounds with Cl transport mod; thallium flux FluoZin2, ouabain; baseline-ratio fluorescence slope, 10–20 s after thallium; thallium flux rate (normalised fluorescence) at 10 µM; 3,700 tested, 46% active; AID 1716;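 active = thallium flux rate significantly above the same plate's solvent-only control wells, beyond their mean plus 3 SD; inconclusive = the two replicate wells gave conflicting results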
KCC2 retest ouab = modulates human KCC2 on retest with ouabain. AID 1717. shares compounds with Cl transport mod. 3,700 tested, 48% active. raw Tl+ flux slope (below DMSO = inhibition, above = activation) at 10 µM. HEK293-KCC2, thallium flux FluoZin2 fluorescence; bidirectional: low = inhibitor, high = activator;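 active = thallium flux slope beyond 3 SD from same-plate DMSO control mean in most replicates, usually higher, sometimes lower; inconclusive = repeat tests gave conflicting results; inactive = no significant difference from controls in most replicates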;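 also: slope of initial-normalized fluorescence between seconds 10 and 20 after thallium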
HEK293 Tl flux2 = acts in parental HEK cells, second KCC2 counter-screen. HEK293 parental, thallium flux FluoZin-2 fluorescence slope. thallium flux slope at 10 µM. 3,700 tested, 33% active. shares compounds with Cl transport mod;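 active = thallium flux slope above the same plate's solvent-control mean plus 3 SD in both duplicate wells; inconclusive = duplicate wells that disagreed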;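 also: run without ouabain in cells lacking the KCC2 cotransporter; slope of fluorescence scaled to its starting value between 10 and 20 s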
* marks the source's active call; other numbers are inactive results. An excerpt weighted towards active compounds, which were near 3.7% of everything screened.

What do the screens show for `CCc1cc(C(=O)O)c(NC(=O)C(c2ccccc2)c2ccccc2)s1`?
Furin inh: -22; NPY-Y1 antag: 5; NPY1 pot ag: -12; NPY-Y2 antag: 9; Cl transport mod: -4.3*; NPY-Y2 PAM-ag: -12; KCC2 sec1: 0.0083; KCC2 bumet counter: 0.0055*; KCC2 secondary2: 0.028; HEK counter1: 0.0069; KCC2 retest ouab: 0.016; HEK293 Tl flux2: 0.0091

What do the screens show for `c1ccc(OCCn2c(-c3ccco3)nc3ccccc32)cc1`?
Furin inh: -15; NPY-Y1 antag: 8; NPY1 pot ag: -30; NPY-Y2 antag: 5; Cl transport mod: -1.5; NPY-Y2 PAM-ag: -21

Results for O=C(C1CC1)N1CCc2cc(S(=O)(=O)NC3CCN(Cc4ccccc4)CC3)ccc21 ?
Furin inh: -8; NPY-Y1 antag: -2; NPY1 pot ag: -5; NPY-Y2 antag: 2; NPY-Y2 PAM-ag: -18; KCC2 sec1: 0.0093; KCC2 bumet counter: inconclusive; KCC2 secondary2: inconclusive; HEK counter1: 0.0078; KCC2 retest ouab: 0.016*; HEK293 Tl flux2: 0.011

How did O=C(NCC1COc2ccccc2O1)c1ccccc1 (stereo unspecified) do in these assays?
Furin inh: -13; NPY-Y1 antag: 1; NPY1 pot ag: -24; NPY-Y2 antag: 0; Cl transport mod: 1.3; NPY-Y2 PAM-ag: 5

Results for NC(=O)COC(=O)c1sc2ccccc2c1Cl ?
Furin inh: -27; NPY-Y1 antag: 2; NPY1 pot ag: -24; Cl transport mod: -0.8; NPY-Y2 PAM-ag: -18

How did O=C(COc1ccc2ccccc2c1)Nc1cccc(C(=O)Nc2ccccc2C(=O)O)c1 do in these assays?
Furin inh: -21; NPY-Y1 antag: 0; NPY1 pot ag: 14; NPY-Y2 antag: 2; Cl transport mod: -4.7*; NPY-Y2 PAM-ag: -6; KCC2 sec1: inconclusive; KCC2 bumet counter: 0.0055; KCC2 secondary2: 0.024*; HEK counter1: inconclusive; KCC2 retest ouab: 0.014*; HEK293 Tl flux2: inconclusive

What do the screens show for `Fc1ccccc1/C=N/n1cc(-c2ccccc2)[nH]c1=S`?
Furin inh: -23; NPY1 pot ag: 12; Cl transport mod: 75*; NPY-Y2 PAM-ag: 6; KCC2 sec1: 0.026*; KCC2 bumet counter: 0.12*; KCC2 secondary2: 0.035; HEK counter1: 0.053*; KCC2 retest ouab: 0.067*; HEK293 Tl flux2: 0.017*

How did Cc1ccc(S(=O)(=O)c2nc(-c3cccs3)oc2NCCCN(C)C)cc1 do in these assays?
Furin inh: -19; NPY-Y1 antag: 1; NPY1 pot ag: -31; NPY-Y2 antag: 9; Cl transport mod: 0.85; NPY-Y2 PAM-ag: 0

How did Cc1c(O)ccc2c(CN(C)Cc3ccccc3)cc(=O)oc12 do in these assays?
Furin inh: -9; NPY1 pot ag: -1; Cl transport mod: -6.6*; NPY-Y2 PAM-ag: -12; KCC2 sec1: 0.0074; KCC2 bumet counter: 0.0057; KCC2 secondary2: 0.034; HEK counter1: inconclusive; KCC2 retest ouab: 0.015*; HEK293 Tl flux2: 0.011
